Measured values from ChEMBL document CHEMBL1122187, “Synthesis and antiviral activity of certain carbamoylpyrrolopyrimidine and pyrazolopyrimidine nucleosides” (1982).

How the values were obtained:
[1] = tested on: Vero; assay: In vitro antiviral activity against vaccinia(VV) virus was determined in african green monkey kidney (vero,V) expressed as virus rating. Toxic level(1000 ug/mL); assay type: functional, Chlorocebus sabaeus
In short: (§1)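 Cell monolayers (18 h) infected with 320 TCID50 of virus. Compound was added within 15–30 min at half-log dilutions from 1000 to 1 μg/mL. After 72 h at 37 °C in 5% CO2, CPE was scored 0–4 by microscopy. VR = sum of (virus control − treated) scores, halved at partially toxic levels, divided by 10 × test cups per drug level.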

[2] = tested on: Vero; assay: In vitro antiviral activity against parainfluenza type 3(para 3) virus was determined in african green monkey kidney (vero,V) expressed as virus rating. Toxic level(1000 ug/mL); assay type: functional, Chlorocebus sabaeus; in short: as §1
[3] = tested on: HEp-2; assay: In vitro antiviral activity against parainfluenza type 3(para 3) virus was determined in human laryngeal epithelioma (HEp-2,H)expressed as virus rating. Toxic level(100 ug/mL); assay type: functional; in short: as §1
[4] = tested on: HEp-2; assay: In vitro antiviral activity against herpes simplex type 1 (HSV-1) virus was determined in human laryngeal epithelioma (HEp-2,H)expressed as virus rating. Toxic level(100 ug/mL); assay type: functional; in short: as §1
[5] = tested on: HEp-2; assay: In vitro antiviral activity against vaccinia(VV) virus was determined in human laryngeal epithelioma (HEp-2,H)expressed as virus rating. Toxic level(100 ug/mL); assay type: functional; in short: as §1
[6] = tested on: Vero; assay: In vitro antiviral activity against herpes simplex type 1 (HSV-1) virus was determined in african green monkey kidney (vero,V) expressed as virus rating. Toxic level(1000 ug/mL); assay type: functional, Chlorocebus sabaeus; in short: as §1
[7] = tested on: Vero; assay: Percentage plaque reduction was determined against venezuelan equine encephalitis (VEE) virus in african green monkey kidney (vero,V) at a conc of 250-500 ug/mL. Toxic level(320 ug/mL); assay type: functional, Chlorocebus sabaeus
[8] = tested on: Vero; assay: Percentage plaque reduction was determined against venezuelan equine encephalitis (VEE) virus in african green monkey kidney (vero,V) at a conc of 25-100 ug/mL. Toxic level(320 ug/mL); assay type: functional, Chlorocebus sabaeus
[9] = tested on: Vero; assay: In vitro antiviral activity against parainfluenza type 3(para 3) virus was determined in african green monkey kidney (vero,V) expressed as virus rating. Toxic level(320 ug/mL); assay type: functional, Chlorocebus sabaeus; in short: as §1
[10] = tested on: Vero; assay: In vitro antiviral activity against herpes simplex type 1 (HSV-1) virus was determined in african green monkey kidney (vero,V) expressed as virus rating. Toxic level(320 ug/mL); assay type: functional, Chlorocebus sabaeus; in short: as §1
[11] = tested on: Vero; assay: In vitro antiviral activity against vaccinia(VV) virus was determined in african green monkey kidney (vero,V) expressed as virus rating. Toxic level(320 ug/mL); assay type: functional, Chlorocebus sabaeus; in short: as §1
[12] = tested on: Vero; assay: Percentage plaque reduction was determined against Sandfly fever (SF) virus in african green monkey kidney (vero,V) at a conc of <25 ug/mL. Toxic level(320 ug/mL); assay type: functional, Chlorocebus sabaeus
In short: (§2)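 Infected Vero 24-well monolayers: virus adsorbed 1 h at 37 °C, then overlaid with agar holding dilutions of compound and incubated again at 37 °C with CO₂. Plaques were stained with crystal violet and counted. Inhibition was scored as % plaque reduction bands (10-30%, 31-60%, 61-90%), each tied to a drug concentration range.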

[13] = tested on: Vero; assay: Percentage plaque reduction was determined against venezuelan equine encephalitis (VEE) virus in african green monkey kidney (vero,V) at a conc of 100-250 ug/mL. Toxic level(320 ug/mL); assay type: functional, Chlorocebus sabaeus
[14] = tested on: Vero; assay: Percentage plaque reduction was determined against venezuelan equine encephalitis (VEE) virus in african green monkey kidney (vero,V) at a conc of <25 ug/mL. Toxic level(320 ug/mL); assay type: functional, Chlorocebus sabaeus
[15] = tested on: Vero; assay: Percentage plaque reduction was determined against Sandfly fever (SF) virus in african green monkey kidney (vero,V) at a conc of 100-250 ug/mL. Toxic level(320 ug/mL); assay type: functional, Chlorocebus sabaeus
[16] = tested on: Vero; assay: Percentage plaque reduction was determined against rift valley fever(RVF) virus in african green monkey kidney (vero,V) at a conc of 250-500 ug/mL. Toxic level(320 ug/mL); 10-30; assay type: functional, Chlorocebus sabaeus
[17] = tested on: Vero; assay: Percentage plaque reduction was determined against Sandfly fever (SF) virus in african green monkey kidney (vero,V) at a conc of 250-500 ug/mL. Toxic level(320 ug/mL); assay type: functional, Chlorocebus sabaeus
[18] = tested on: Vero; assay: Percentage plaque reduction was determined against yellow fever (YF) virus in african green monkey kidney (vero,V).Toxic level(320 ug/mL); 10-30; assay type: functional, Chlorocebus sabaeus
[19] = tested on: Vero; assay: Percentage plaque reduction was determined against Sandfly fever (SF) virus in african green monkey kidney (vero,V) at a conc of 25-100 ug/mL. Toxic level(320 ug/mL); assay type: functional, Chlorocebus sabaeus
[20] = tested on: Vero; assay: Percentage plaque reduction was determined against pichinde(PICH) virus in african green monkey kidney (vero,V).Toxic level(1000 ug/mL); 10-30; assay type: functional, Chlorocebus sabaeus; in short: as §2
[21] = tested on: Vero; assay: Percentage plaque reduction was determined against venezuelan equine encephalitis (VEE) virus in african green monkey kidney (vero,V) at a conc of 100-250 ug/mL. Toxic level(1000 ug/mL); assay type: functional, Chlorocebus sabaeus
[22] = tested on: Vero; assay: Percentage plaque reduction was determined against venezuelan equine encephalitis (VEE) virus in african green monkey kidney (vero,V) at a conc of <25 ug/mL. Toxic level(1000 ug/mL); assay type: functional, Chlorocebus sabaeus
[23] = tested on: Vero; assay: Percentage plaque reduction was determined against Sandfly fever (SF) virus in african green monkey kidney (vero,V) at a conc of 25-100 ug/mL. Toxic level(1000 ug/mL); 61-90; assay type: functional, Chlorocebus sabaeus
[24] = tested on: Vero; assay: Percentage plaque reduction was determined against yellow fever(YF) virus in african green monkey kidney (vero,V).Toxic level(1000 ug/mL); 61-90; assay type: functional, Chlorocebus sabaeus
[25] = tested on: Vero; assay: Percentage plaque reduction was determined against venezuelan equine encephalitis (VEE) virus in african green monkey kidney (vero,V) at a conc of 25-100 ug/mL. Toxic level(1000 ug/mL); assay type: functional, Chlorocebus sabaeus
[26] = tested on: Vero; assay: Percentage plaque reduction was determined against venezuelan equine encephalitis (VEE) virus in african green monkey kidney (vero,V) at a conc of 250-500 ug/mL. Toxic level(1000 ug/mL); assay type: functional, Chlorocebus sabaeus
[27] = tested on: Vero; assay: Percentage plaque reduction was determined against rift valley fever(RVF) virus in african green monkey kidney (vero,V) at a conc of 250-500 ug/mL. Toxic level(1000 ug/mL); 10-30; assay type: functional, Chlorocebus sabaeus
[28] = tested on: HEp-2; assay: In vitro antiviral activity against herpes simplex type 1 (HSV-1) virus was determined in human laryngeal epithelioma (HEp-2,H)expressed as virus rating. Toxic level(320 ug/mL); assay type: functional; in short: as §1
[29] = tested on: HEp-2; assay: In vitro antiviral activity against vaccinia(VV) virus was determined in human laryngeal epithelioma (HEp-2,H)expressed as virus rating. Toxic level (320 ug/mL); assay type: functional; in short: as §1
[30] = tested on: Vero; assay: In vitro antiviral activity against herpes simplex type 1 (HSV-1) virus was determined in african green monkey kidney (vero,V) expressed as virus rating. Toxic level(>1000 ug/mL); assay type: functional, Chlorocebus sabaeus; in short: as §1
[31] = tested on: Vero; assay: In vitro antiviral activity against vaccinia(VV) virus was determined in african green monkey kidney (vero,V) expressed as virus rating. Toxic level(>1000 ug/mL); assay type: functional, Chlorocebus sabaeus; in short: as §1
[32] = tested on: Vero; assay: In vitro antiviral activity against parainfluenza type 3(para 3) virus was determined in african green monkey kidney (vero,V) expressed as virus rating. Toxic level(>1000 ug/mL); assay type: functional, Chlorocebus sabaeus; in short: as §1
[33] = tested on: HEp-2; assay: In vitro antiviral activity against parainfluenza type-3 (para 3) virus was determined in human laryngeal epithelioma (HEp-2,H)expressed as virus rating. Toxic level(320 ug/mL); assay type: functional; in short: as §1

For `NC(=O)c1ncnc2c1ccn2C1O[C@H](CO)[C@@H](O)[C@H]1O` (some centres not stated), the Virus rating [1] was 1.3, the Virus rating [2] was 0.4 and the Virus rating [3] was 0.2. For the same compound, the Virus rating [4] was 0, the Virus rating [5] was 1.2 and the Virus rating [6] was 0.4.
`CSc1ncnc2c1cnn2[C@@H]1O[C@H](COC(C)=O)[C@@H](OC(C)=O)[C@H]1OC(C)=O` was tested, and the Plaque reduction [7] was 0%, the Plaque reduction [8] was 0% and the Virus rating [9] was 0. It also gave a Virus rating [10] of 0, a Virus rating [11] of 0.5 and a Plaque reduction [12] of 0%. For the same compound, the Plaque reduction [13] was 0%, the Plaque reduction [14] was 0% and the Plaque reduction [15] was 0%. For the same compound, the Plaque reduction [16] was 10%, the Plaque reduction [17] was 0% and the Plaque reduction [18] was 10%. It also gave a Plaque reduction [19] of 0%.
`OC[C@H]1O[C@@H](C2=NNC3C(=S)N=CN=C23)[C@H](O)[C@@H]1O` (some centres not stated) gave a Virus rating [1] of 1, a Plaque reduction [20] of 10% and a Virus rating [2] of 1.1. It also gave a Plaque reduction [21] of 0%, a Plaque reduction [22] of 0% and a Plaque reduction [23] of 61%. The Plaque reduction [24] was 61%, the Plaque reduction [25] was 0% and the Plaque reduction [26] was 0%. It also gave a Virus rating [6] of 0 and a Plaque reduction [27] of 10%.
In the case of `OC[C@H]1O[C@@H](n2cnc3c(S)ncnc32)[C@H](O)[C@@H]1O` [THIOINOSINE], the Virus rating [1] is reported as 1.1, the Virus rating [2] is reported as 1.2 and the Virus rating [6] is reported as 0.8.
`NC(=O)c1ncnc2c1ncn2C1O[C@H](CO)[C@@H](O)[C@H]1O` (some centres not stated) gave a Virus rating [28] of 0.6, a Virus rating [29] of 1.1 and a Virus rating [30] of 0.6. It also gave a Virus rating [31] of 1.5, a Virus rating [32] of 0 and a Virus rating [33] of 1.4.
For `OC[C@H]1OC(n2ncc3c(S)ncnc32)[C@H](O)[C@@H]1O` (some centres not stated), the Virus rating [30] was 0, the Virus rating [31] was 0.9 and the Virus rating [32] was 0.7.
